Screening data as filed in PubChem.
This is a sample that favours compounds with a hit; in the whole collection about 2.6% have one here.
SENP1 inh = SENP1 (human) catalytic domain inhibition. Q9P0U3. recombinant SENP1 catalytic domain, CyPet-SUMO1-YPet FRET cleavage. inhibition, % at 10 µM. actives 0.21% (n = 360,000);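 active = inhibition at least 30% at 10 µM, raw YFP signal under a set limit, fluorescence ratio 0.5 to 1.5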;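 note: 0% = enzyme with DMSO and 100% = no enzyme wells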
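system = hSENP1 catalytic domain, recombinant | reagent = SFCypet-SUMO1-SFYpet substrate at 25 nM | doses = one dose per compound, 10 µM, 0.5% DMSO | incubation = enzyme reaction for 50 min at room temperature, dark | measured by = FRET, CFP and YFP emission | controls = no-enzyme low, enzyme-DMSO high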
SENP8 block-1 = blocks human SENP8 cleavage of Nedd8 substrate. Q96LD8. recombinant SENP8, Nedd8 substrate fluorescence. inhibition, % at 20 µM. actives 0.64% (n = 360,000). AID 602440; in the data active = inhibition mostly above about 40%, no sharp cut-off; inactive = mostly below about 27%
Target sequence (Q96LD8 whole entry, looked up): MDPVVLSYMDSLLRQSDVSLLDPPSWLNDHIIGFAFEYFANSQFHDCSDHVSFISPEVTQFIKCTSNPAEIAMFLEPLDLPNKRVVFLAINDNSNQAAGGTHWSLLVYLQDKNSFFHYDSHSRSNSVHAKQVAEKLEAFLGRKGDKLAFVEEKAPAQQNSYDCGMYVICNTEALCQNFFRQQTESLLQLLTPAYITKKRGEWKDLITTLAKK
SENP7 block = inhibitors of human SENP7 protease. inhibition, % at 5 µM. actives 1.5% (n = 330,000). Q9BQF6. recombinant SENP7, Z-RLRGG-aminoluciferin luminescence, 40 min;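 active = inhibition above about 50% at the single test dose, limit read from the data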;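 note: plate controls were DMSO with enzyme for no effect and no enzyme buffer wells for full effect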
Target sequence (Q9BQF6 706-1050 limits assumed): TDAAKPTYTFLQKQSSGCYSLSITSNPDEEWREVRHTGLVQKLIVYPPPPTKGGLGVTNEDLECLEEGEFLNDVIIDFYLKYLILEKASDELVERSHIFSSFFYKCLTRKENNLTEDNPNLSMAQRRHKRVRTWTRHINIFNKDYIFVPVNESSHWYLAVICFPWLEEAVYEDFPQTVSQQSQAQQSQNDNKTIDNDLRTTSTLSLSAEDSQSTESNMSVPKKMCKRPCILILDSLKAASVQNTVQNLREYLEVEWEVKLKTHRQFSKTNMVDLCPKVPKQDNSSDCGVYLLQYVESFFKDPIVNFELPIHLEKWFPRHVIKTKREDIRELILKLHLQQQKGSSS
SENP6 block = SENP6 protease inhibition | Q9GZR1 | Recombinant SENP6 catalytic domain, aminoluciferin luminescence | inhibition, % at 10 µM | actives 1.8% (n = 330,000) | AID 2599;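 active = inhibition above about 50% at the single tested dose, limit read from the data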;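 note: plate controls were DMSO wells with enzyme for no effect and DMSO wells lacking enzyme for full effect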
SENP8 block-2 = inhibitors of human SENP8 protease; Q96LD8; inhibition, % at 10 µM; actives 1.2% (n = 330,000); AID 2540; purified SENP8, Z-RLRGG-aminoluciferin cleavage, luminescence; in the data active = inhibition above about 50%
Platelet DG rel = modulates dense granule release in human platelets | human platelet-rich plasma, SFLLRN dense granule ATP release, luminescence | inhibition, %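 (compounds screened at 7.5 µM in platelet-rich plasma)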 | actives 0.22% (n = 300,000);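 active = mean replicate score, as percent of positive control, at or above 50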
SENP8 conf = confirmation of human SENP8 protease inhibitors; shares compounds with SENP7 block; Recombinant SENP8, Z-RLRGG-aminoluciferin luminescence, 60 min; inhibition, % at 12.5 µM; actives 40% (n = 6,200); AID 488912;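 active = mean inhibition across replicates above about 50%, limit read from the data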
SENP6 confirm = human SENP6 inhibition, confirmed. AID 488915. shares compounds with SENP7 block. recombinant SENP6, Z-RLRGG-aminoluciferin luminescence. actives 58% (n = 6,200). inhibition, % at 12.5 µM
SENP7 conf = human SENP7 inhibition, confirmed; shares compounds with SENP7 block; recombinant SENP7, Z-RLRGG-aminoluciferin luminescence, 40 min; inhibition, % at 12.5 µM; actives 69% (n = 6,200); AID 488917
Casp3 select = selectivity test for SENP inhibitors: human caspase-3 inhibition; shares compounds with SENP7 block; purified caspase-3, Z-DEVD-aminoluciferin luminescence, 60 min; inhibition, % at 12.5 µM; actives 60% (n = 6,200); AID 488918;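 active = mean inhibition above about 50%, limit read from the data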;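 note: plate controls were enzyme with DMSO for no effect and wells without caspase-3 for full effect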
Luc interf = luminescence interference (SENP counter-screen); inhibition, % at 12.5 µM; AID 488919; actives 39% (n = 6,200); Pre-incubated SENP8/Z-RLRGG-aminoluciferin, luciferase luminescence interference; shares compounds with SENP7 block;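 active = mean inhibition above about 50% when retested at one dose, limit read from the data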;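 note: plate controls were DMSO wells with completed reaction for no effect and substrate without enzyme for full effect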
* hit, by the source's call.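 Rule for the calls, unless noted: active = mean inhibition above about 50% in the one-dose retest (limit read from the data); inactive = the rest.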

`CCc1nc2c(OCC3COc4ccccc4O3)cccn2c1N(C)C(=O)c1cccc(OC)c1` (centres undefined) gave SENP1 inh 1.5 and SENP8 block-1 -14.3.
`Clc1ccccc1Nc1nnc(-c2ccncc2)s1` gave SENP1 inh 0.4, SENP8 block-1 -398.8, SENP7 block 100.3*, SENP6 block 97.8*, SENP8 block-2 96.2*, Platelet DG rel 68.8*, SENP8 conf 98.2*, SENP6 confirm 99.0*, SENP7 conf 101.9*, Casp3 select 97.4* and Luc interf 33.7.
`Cc1cccc(/C=N\Nc2cn[nH]c(=O)c2Cl)c1` gave SENP1 inh -1.5, SENP8 block-1 -193.3, SENP7 block 71.4*, SENP6 block 76.5*, SENP8 block-2 54.8*, Platelet DG rel 22.3, SENP8 conf 71.4*, SENP6 confirm 67.3*, SENP7 conf 88.2*, Casp3 select 76.3* and Luc interf 45.1.
O=C(Nc1cccc(O)c1)C(=O)Nc1ccccn1 was read as SENP1 inh 2.8, SENP8 block-1 16.3, SENP7 block 97.4*, SENP6 block 96.1*, SENP8 block-2 87.4*, Platelet DG rel 70.8*, SENP8 conf 93.1*, SENP6 confirm 93.1*, SENP7 conf 100.3*, Casp3 select 96.5* and Luc interf 81.9*.
For COc1cccc(-c2nc(-c3ccccn3)no2)c1 the results were SENP7 block 97.0*, SENP6 block 97.3*, SENP8 block-2 91.8*, Platelet DG rel 26.5, SENP8 conf 94.7*, SENP6 confirm 97.5*, SENP7 conf 102.7*, Casp3 select 98.5* and Luc interf 96.5*.
For O=C(NCc1ccc(F)cc1)C(c1ccco1)N(C(=O)c1csnn1)c1ccccc1 (centres undefined) the results were SENP1 inh 1.3, SENP8 block-1 -3.5, SENP7 block 0.1, SENP6 block 16.6, SENP8 block-2 3.6 and Platelet DG rel -39.4.
Screening Oc1[nH]c2ccccc2c1N=Nc1ccccc1F returned SENP1 inh -1.8, SENP8 block-1 24.5, SENP7 block 74.8*, SENP6 block 40.9, SENP8 block-2 2.5, Platelet DG rel 1.0, SENP8 conf 16.0, SENP6 confirm 11.3, SENP7 conf 35.4, Casp3 select 19.5 and Luc interf 11.0.
O=C(COc1ccc2c(c1)CCC2)NCc1ccccc1 was read as SENP1 inh -1.0, SENP8 block-1 10.9, SENP7 block -6.7, SENP6 block 5.2, SENP8 block-2 -3.4 and Platelet DG rel -8.3.
Screening O=C(Nc1nc2ccc(Br)cc2s1)c1ccco1 returned SENP1 inh -5.9, SENP8 block-1 -75.8, SENP7 block 62.9*, SENP6 block 74.7*, SENP8 block-2 58.5*, Platelet DG rel 0.4, SENP8 conf 33.4, SENP6 confirm 64.1*, SENP7 conf 90.3*, Casp3 select 69.1* and Luc interf 30.4.
For Cc1c(/C=C2\NC(=O)NC2=O)c2ccccc2n1C the results were SENP1 inh -9.6, SENP8 block-1 -0.7, SENP7 block -3.7, SENP6 block -6.5, SENP8 block-2 -10.4 and Platelet DG rel 8.4.
Cc1cccc(C)c1-n1nnnc1C1(C)CCC(=O)N1Cc1cccs1 (centres undefined) was read as SENP1 inh 0.2 and SENP8 block-1 14.0.
Screening CCOC(=O)c1csc(NC(=O)CSc2nnnn2-c2ccc(OC)c(OC)c2)n1 returned SENP1 inh 1.9, SENP8 block-1 24.2, SENP7 block 0.0, SENP6 block 6.1, SENP8 block-2 -5.4 and Platelet DG rel -7.8.
CC(NC(=O)COC(=O)c1ccccc1F)C1CC2CCC1C2 (centres undefined) was read as SENP1 inh 2.3, SENP8 block-1 -4.5, SENP7 block 2.3, SENP6 block -17.2 and SENP8 block-2 -5.5.
`N#Cc1c(/N=C/c2cc(Br)cs2)sc2c1CCC2` gave SENP1 inh -4.7, SENP8 block-1 12.4, SENP7 block 7.7, SENP6 block -16.9, SENP8 block-2 -13.4 and Platelet DG rel 2.5.
`CCOc1ccc(N=C(C)C2=C(O)c3ccccc3C2=O)cc1` gave SENP1 inh 0.0, SENP8 block-1 30.4, SENP7 block 84.3*, SENP6 block 85.2*, SENP8 block-2 78.2*, Platelet DG rel -0.6, SENP8 conf 29.1, SENP6 confirm 31.7, SENP7 conf 45.8, Casp3 select 31.1 and Luc interf 12.0.
Screening CN(C(=O)OC(C)(C)C)c1ccc(-c2nc3ccccc3s2)cc1 returned SENP1 inh -2.1, SENP8 block-1 -487.8, SENP7 block 100.2*, SENP6 block 100.3*, SENP8 block-2 94.9*, Platelet DG rel 16.8, SENP8 conf 94.9*, SENP6 confirm 96.8*, SENP7 conf 100.2*, Casp3 select 92.9* and Luc interf 46.3.
Screening Cc1ccc(C(=O)Nc2ccc(O)cc2C(=O)O)cc1 returned SENP1 inh 1.1, SENP8 block-1 12.4, SENP7 block 42.1, SENP6 block 63.0*, SENP8 block-2 35.0, Platelet DG rel -2.1, SENP8 conf 61.8*, SENP6 confirm 57.6*, SENP7 conf 82.9*, Casp3 select 74.9* and Luc interf 64.3*.
`Cc1ccc(NC(=O)c2ccccc2F)nc1` gave SENP1 inh 1.8, SENP8 block-1 -318.4, SENP7 block 50.6*, SENP6 block 74.1*, SENP8 block-2 43.7, Platelet DG rel 1.5, SENP8 conf 33.2, SENP6 confirm 58.4*, SENP7 conf 85.4*, Casp3 select 85.8* and Luc interf 48.7.
Screening CN(C)CCCNc1cc(O)c2ncccc2c1 returned SENP1 inh 7.7, SENP8 block-1 -12.4, SENP7 block 44.3, SENP6 block 73.7*, SENP8 block-2 48.0, SENP8 conf 19.0, SENP6 confirm 62.1*, SENP7 conf 24.7, Casp3 select 89.7* and Luc interf -7.4.
